The results in this text go back to ChEMBL document CHEMBL3526048, “In vitro metabolism of rivoglitazone, a novel peroxisome proliferator-activated receptor γ agonist, in rat, monkey, and human liver microsomes and freshly isolated hepatocytes” (Drug Metab Dispos, 2011).

Series [1] deals with T1, UDP-glucuronosyltransferase 2B7 (Homo sapiens, UniProt P16662).
T1 sequence (P16662 whole entry): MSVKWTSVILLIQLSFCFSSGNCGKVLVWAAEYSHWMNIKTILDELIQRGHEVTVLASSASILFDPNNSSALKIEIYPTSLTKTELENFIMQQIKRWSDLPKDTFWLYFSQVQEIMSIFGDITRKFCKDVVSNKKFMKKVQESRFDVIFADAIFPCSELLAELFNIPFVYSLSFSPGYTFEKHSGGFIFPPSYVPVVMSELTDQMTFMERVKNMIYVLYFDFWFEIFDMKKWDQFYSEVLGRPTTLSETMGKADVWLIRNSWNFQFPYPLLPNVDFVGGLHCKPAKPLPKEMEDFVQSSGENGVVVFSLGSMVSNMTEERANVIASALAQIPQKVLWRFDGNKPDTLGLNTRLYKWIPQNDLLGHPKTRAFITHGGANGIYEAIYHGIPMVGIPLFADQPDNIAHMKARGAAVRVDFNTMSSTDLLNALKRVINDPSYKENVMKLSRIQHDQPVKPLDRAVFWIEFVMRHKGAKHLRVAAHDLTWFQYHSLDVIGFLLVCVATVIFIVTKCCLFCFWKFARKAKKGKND
The series can be described thus: Activity of human UGT2B7 expressed in microsomes isolated from baculovirus infected insect cell assessed as enzyme-mediated 3-(4-((6-methoxy-1-methyl-1H-benzo[d]imidazol-2-yl)methoxy)phenyl)-2-(methylsulfonyl)propanamide formation at 20 uM after 4 hrs by radio-HPLC/LC-MS/MS analysis in presence of NADPH-generating system/SAM. Format: ADME.

Series [2] in a line: Drug metabolism in cynomolgus monkey liver microsomes assessed as formation of 2-hydroxy-3-(4-((6-methoxy-1-methyl-1H-benzo[d]imidazol-2-yl)methoxy)phenyl)propanamide at 20 uM after 2 hrs by radio-HPLC/LC-MS/MS analysis in presence of NADPH-generating system and NADPH-generating system/SAM. Format: ADME, Macaca fascicularis. In general terms: Liver microsomes are vesicles of endoplasmic reticulum, rich in cytochrome P450 enzymes.

A short description of series [3]: Drug metabolism in po dosed monkey bile assessed as formation of 5-(4-((6-methoxy-1H-benzo[d]imidazol-2-yl)methoxy)benzyl)thiazolidine-2,4-dione. Format: ADME, organism-based, Macaca mulatta. As to conditions: rhesus monkey, in vivo.
The next series deals with Cytochrome P450 3A4 (Homo sapiens, UniProt P08684). The series can be described thus: Activity of human CYP3A4 expressed in microsomes isolated from baculovirus infected insect cell assessed as enzyme-mediated 2-((4-((2,4-dioxothiazolidin-5-yl)methyl)phenoxy)methyl)-1-methyl-1H-benzo[d]imidazol-6-yl hydrogen sulfate formation at 20 uM after 2 hrs by radio-HPLC/LC-MS/MS analysis. The series is classed as ADME. The gist of the method: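 Baculovirus-insect-cell microsomes expressing the human CYP (1 mg/ml protein) were incubated with [14C]rivoglitazone (20 μM) in 50 mM potassium phosphate (pH 7.4) or 100 mM Tris-HCl (pH 7.5) with an NADPH-generating system (2 mM NADP+, 20 mM glucose 6-phosphate, 2 units/ml G6PDH, 10 mM MgCl2) for 2 h at 37°C. Insect-cell control supersomes served as the control. Reactions were stopped with acetonitrile, and the concentrated supernatants were analysed by radio-HPLC, LC-MS and LC-MS/MS.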
Sequence of Cytochrome P450 3A4 (P08684 whole entry): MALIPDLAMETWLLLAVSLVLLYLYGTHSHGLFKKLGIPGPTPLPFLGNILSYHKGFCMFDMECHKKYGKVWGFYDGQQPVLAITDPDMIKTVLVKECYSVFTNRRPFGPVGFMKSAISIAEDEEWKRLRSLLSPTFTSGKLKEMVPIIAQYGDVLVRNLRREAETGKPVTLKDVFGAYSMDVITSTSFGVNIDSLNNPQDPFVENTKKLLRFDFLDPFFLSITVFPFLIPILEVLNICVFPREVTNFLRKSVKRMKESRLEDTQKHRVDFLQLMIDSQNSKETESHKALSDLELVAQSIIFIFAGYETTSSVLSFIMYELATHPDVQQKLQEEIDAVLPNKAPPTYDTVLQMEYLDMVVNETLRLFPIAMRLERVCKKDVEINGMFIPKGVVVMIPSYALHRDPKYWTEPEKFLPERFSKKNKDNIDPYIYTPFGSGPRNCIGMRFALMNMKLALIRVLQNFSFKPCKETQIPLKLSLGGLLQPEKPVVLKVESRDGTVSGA

Series [4] addresses T2, UDP-glucuronosyltransferase 1A6 (Homo sapiens, UniProt P19224).
T2 sequence (P19224 whole entry): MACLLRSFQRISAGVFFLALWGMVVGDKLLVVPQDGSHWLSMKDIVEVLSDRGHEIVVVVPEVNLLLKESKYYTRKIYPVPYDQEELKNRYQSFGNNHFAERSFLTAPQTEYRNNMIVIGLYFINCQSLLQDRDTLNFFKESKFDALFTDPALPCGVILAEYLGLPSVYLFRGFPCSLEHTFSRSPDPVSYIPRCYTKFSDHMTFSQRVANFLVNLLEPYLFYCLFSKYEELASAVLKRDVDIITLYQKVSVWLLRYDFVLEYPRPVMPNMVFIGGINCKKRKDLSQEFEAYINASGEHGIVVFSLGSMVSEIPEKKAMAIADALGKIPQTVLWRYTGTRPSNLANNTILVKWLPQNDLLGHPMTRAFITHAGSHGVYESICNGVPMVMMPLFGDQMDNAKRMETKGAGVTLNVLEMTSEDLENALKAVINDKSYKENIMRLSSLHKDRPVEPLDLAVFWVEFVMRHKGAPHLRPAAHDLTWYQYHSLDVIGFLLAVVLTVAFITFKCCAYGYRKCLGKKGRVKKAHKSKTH
The series can be described thus: Activity of human UGT1A6 expressed in microsomes isolated from baculovirus infected insect cell assessed as enzyme-mediated (2S,3S,4S,5R,6R)-6-((1-carboxy-2-(4-((6-methoxy-1-methyl-1H-benzo[d]imidazol-2-yl)methoxy)phenyl)ethylthio)carbonylamino)-3,4,5-trihydroxytetrahydro-2H-pyran-2-carboxylic acid formation at 20 uM after 4 hrs by radio-HPLC/LC-MS/MS analysis in presence of UDPGA. Format: ADME.

Series [5] in a line: Drug metabolism in po dosed monkey liver microsomes assessed as formation of 5-(4-((6-methoxy-1H-benzo[d]imidazol-2-yl)methoxy)benzyl)thiazolidine-2,4-dione. The series is classed as ADME, Macaca mulatta. As to conditions: rhesus monkey.
The target of series [6] is T3, UDP-glucuronosyltransferase 1A1 (Homo sapiens, UniProt P22309).
T3 sequence (P22309 whole entry): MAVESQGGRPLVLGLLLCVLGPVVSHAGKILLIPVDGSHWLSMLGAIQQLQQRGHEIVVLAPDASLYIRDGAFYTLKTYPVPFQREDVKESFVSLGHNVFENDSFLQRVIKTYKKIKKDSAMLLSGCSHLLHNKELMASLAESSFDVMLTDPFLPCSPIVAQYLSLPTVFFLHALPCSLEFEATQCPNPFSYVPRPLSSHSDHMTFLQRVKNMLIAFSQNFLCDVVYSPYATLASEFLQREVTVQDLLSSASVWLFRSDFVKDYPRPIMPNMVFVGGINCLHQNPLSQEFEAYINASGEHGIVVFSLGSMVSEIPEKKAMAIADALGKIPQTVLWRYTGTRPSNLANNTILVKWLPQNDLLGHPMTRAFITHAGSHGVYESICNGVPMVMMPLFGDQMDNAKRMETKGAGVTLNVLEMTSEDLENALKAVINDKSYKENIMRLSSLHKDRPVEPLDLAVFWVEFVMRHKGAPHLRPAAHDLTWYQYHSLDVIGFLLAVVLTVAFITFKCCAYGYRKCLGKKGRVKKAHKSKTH
Description: Activity of human UGT1A1 expressed in microsomes isolated from baculovirus infected insect cell assessed as enzyme-mediated (2S,3S,4S,5R,6R)-3,4,5-trihydroxy-6-(5-(4-((6-methoxy-1-methyl-1H-benzo[d]imidazol-2-yl)methoxy)benzyl)-2,4-dioxothiazolidin-3-yl)tetrahydro-2H-pyran-2-carboxylic acid formation at 20 uM after 4 hrs by radio-HPLC/LC-MS/MS analysis in presence of UDPGA. The series is classed as ADME. In a few lines: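 Alamethicin (50 μg/mg protein, 15 min on ice) pretreated expressed human UGT microsomes (1 mg/ml protein) from baculovirus-infected insect cells. Incubation with [¹⁴C]rivoglitazone (20 μM) in 100 mM Tris-HCl (pH 7.5) with 10 mM MgCl₂, started by 5 mM UDPGA, 4 h at 37°C with shaking. UGT insect-cell control supersomes were run alongside. Acetonitrile stop, concentrated supernatant analysed by radio-HPLC, LC-MS and LC-MS/MS.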

On to `COc1ccc2nc(COc3ccc(C[14CH]4SC(=O)NC4=O)cc3)n(C)c2c1.Cl` (racemic), for which the Drug metabolism entry in series [1] is reported as “metabolite_not_detected”; in series [2], “metabolite_detected”; in series [3] it was “metabolite_detected”; on Cytochrome P450 3A4, “metabolite_not_detected”; in series [4], “metabolite_not_detected”; in series [5] it was “metabolite_detected”. In addition, in series [6], the Drug metabolism entry is “metabolite_not_detected”.
